Activity calls are given as the source filed them. No cut-off for these calls is given here.
Target: Protein cereblon/Cyclin-dependent kinase 9 (Homo sapiens, UniProt P50750+Q96SW2)
Test: Protac activity at CDK9/CRBN in human HEK293 cells assessed as degradation of CDK9 at 0.01 to 10 uM incubated for 24 hrs by Western blot analysis
Type: cell-based
Conditions: dose 0.01-10 µM
Outline: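 HEK293 cells were treated with increasing concentrations (0.01–10 μM) for 24 hr. Lysates were analysed by western blot for CDK9 degradation.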

Chain of Protein cereblon/Cyclin-dependent kinase 9 (P50750 whole entry, looked up): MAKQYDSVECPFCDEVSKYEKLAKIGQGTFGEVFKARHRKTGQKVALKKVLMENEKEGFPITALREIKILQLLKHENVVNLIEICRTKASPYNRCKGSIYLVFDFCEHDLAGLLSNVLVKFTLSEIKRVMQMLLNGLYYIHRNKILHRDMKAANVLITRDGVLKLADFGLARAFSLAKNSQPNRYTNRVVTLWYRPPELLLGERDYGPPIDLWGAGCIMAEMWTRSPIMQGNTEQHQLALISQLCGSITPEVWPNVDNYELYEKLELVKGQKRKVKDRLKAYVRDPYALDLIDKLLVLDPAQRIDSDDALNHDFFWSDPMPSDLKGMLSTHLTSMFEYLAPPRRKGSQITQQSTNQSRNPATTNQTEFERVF
Chain of Protein cereblon/Cyclin-dependent kinase 9 (Q96SW2 whole entry, looked up): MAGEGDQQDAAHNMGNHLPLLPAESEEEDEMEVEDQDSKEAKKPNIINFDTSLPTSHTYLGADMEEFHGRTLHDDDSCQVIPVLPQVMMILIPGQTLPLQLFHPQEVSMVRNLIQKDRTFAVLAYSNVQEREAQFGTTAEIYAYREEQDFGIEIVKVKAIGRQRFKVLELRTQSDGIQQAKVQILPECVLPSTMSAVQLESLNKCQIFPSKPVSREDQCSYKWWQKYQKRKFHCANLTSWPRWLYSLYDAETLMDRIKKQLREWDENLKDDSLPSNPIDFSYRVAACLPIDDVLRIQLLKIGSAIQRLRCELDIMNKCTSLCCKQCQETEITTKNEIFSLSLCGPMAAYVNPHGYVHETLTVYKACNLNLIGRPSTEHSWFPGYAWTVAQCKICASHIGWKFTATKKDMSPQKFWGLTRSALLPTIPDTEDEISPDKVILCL

Activity: inactive
Compound: O=C(CCCOc1ccc(CC(=O)Nc2cc(C3CCC3)[nH]n2)cc1)NCCCOCCOCCOCCCNc1cccc2c1C(=O)N(C1CCC(=O)NC1=O)C2=O (stereo unspecified)
